Bioassay records deposited in PubChem by several laboratories.
WT yeast gro inh: growth inhibition of WT yeast, mitochondrial fusion screen | inhibition, % at 10 µM | mitochondrial fusion phenotypic screen, WT strain | 190,000 compounds, 2.1% hits; in the data active = inhibition above about 58%; tested in S. cerevisiae
b-catenin transl: modulators of beta-catenin nuclear translocation | HeLa beta-catenin nuclear translocation, immunofluorescence imaging | nuclear translocation activity, % at 5 µM | 190,000 compounds, 0.3% hits;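 active = nuclear translocation activity above 50% at 5 µM, with a well cell count of 50 or more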;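 also: per-cell ratio of nuclear to cytoplasmic median beta-catenin stain intensity; plate controls were DMSO negative control for no effect and GSK-3 inhibitor IX positive control for full effect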
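System: HeLa cells, endogenous beta-catenin; compound dosing: 5 µM primary single dose, 0.1% DMSO, 0.02–20 µM confirmation series; incubation: 24 h compound exposure at 37°C, 5% CO2; signal: beta-catenin immunofluorescence imaging with DAPI; evaluation: % activation, nuclear-to-cytoplasmic median beta-catenin signal ratio per cell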
Cl transport mod: modulators of human KCC2 chloride dependent transport; 190,000 compounds, 2.2% hits; KCC2 cells, thallium flux FluoZin-2 fluorescence; Q9H2X9; B-score of Tl+ flux slope (higher = more flux/activation; lower = inhibition) at 10 µM;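 active = thallium flux slope and its plate-corrected score both differing from the plate sample mean at a set confidence after two filtering rounds, in either direction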;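 also: slope of fluorescence scaled to starting intensity during 10 to 20 s after thallium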
MT stabilizer: microtubule stabilization, imaging screen; HeLa tubulin immunostaining HCS, 24 h; share of cells brighter than vehicle mean+2SD; % tubulin-high responders, % at 10 µM; 200,000 compounds, 0.83% hits; AID 2205;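 active = plate Z-score above 3 for both tubulin-high and condensed-nucleus cell shares, with cell loss under 80%, at 10 µM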;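 also: anti alpha tubulin signal scored within the nucleus-defined area of each cell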
Pf gamet viab: inhibitors of late stage P. falciparum gametocyte viability. P. falciparum stage V gametocytes, ATP luminescence, 24 h. inhibition, % at 10.9 µM. 150,000 compounds, 0.065% hits. AID 743093;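 active = inhibition above the mean plus 3 SD of compounds within the control limits, set per campaign, cut at about 38% in these data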;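 also: 0% = DMSO wells and 100% = medium only without gametocytes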
* hit, by the source's call; / = no result given. A selection: hits, their analogues and other compounds. The true share with any hit is near 4%.

SMILES	WT yeast gro inh	b-catenin transl	Cl transport mod	MT stabilizer	Pf gamet viab
CCn1c2ccccc2c2cc(/C=N/NC(=O)c3ccc(O)cc3)ccc21	5.3	52.4*	-0.362	16.5*	6.1
Cc1cccc(/C=c2\s/c(=C\C(=O)C(C)(C)C)[nH]c2=O)c1	55.4	3.4	12*	18.8	15.7
CC1CCCCN1C(=O)Cn1cc(/C=C2/C(=O)Nc3ccccc32)c2ccccc21 (stereo unspecified)	95.6*	-0.4	-0.672	2.0	/
Cn1c(Cl)c(C(=O)Nc2ccc(Cl)cc2)c2ccccc21	1.8	5.9	/	27.8*	/
COc1ccc(NC(=O)C(=O)N2N=C(C(C)C)CC2(O)C(F)(F)F)cc1 (stereo unspecified)	23.8	/	/	1.7	/
Cc1ccccc1Cn1c(Cc2ccccc2)nc2ccccc21	77.0*	-0.8	-1.2	0.9	-0.4
CCOc1ccccc1-c1cc(-c2n[nH]c(=S)n2CC)c2ccccc2n1	5.0	/	1.59	2.4	-5.0
Cn1c(-c2ccccc2)n[nH]c1=S	/	-0.4	0.148	/	15.9
CCNc1nc(NC(C)C)nc(N(C#N)CCOc2ccc(Cl)cc2Cl)n1	80.0*	-0.5	/	2.4	7.0
CC1=NN(c2ccccc2)C(=O)/C1=C/c1cc2cc(C)ccc2nc1N1CCCCC1	71.1*	-1.7	/	1.7	/
COc1ccc(C2Nc3ccccc3C(=O)N2NS(=O)(=O)c2ccccc2)cc1 (stereo unspecified)	-8.9	-1.6	0.243	2.4	-19.3
CS(=O)(=O)N(CC(=O)Nc1ccc(S(=O)(=O)N2CCOCC2)cc1)c1cccc(F)c1	-2.2	1.3	-0.581	3.7	-31.2
COc1cc(C(=O)N/N=C/c2cc([N+](=O)[O-])cs2)cc(OC)c1OC	6.7	29.0	-0.486	20.4*	-13.7
Clc1ccc(OCCSCc2nc3ccccc3[nH]2)cc1	79.3*	2.4	/	3.3	/
O=C(Nc1ncc(Br)s1)C(Cc1ccccc1)n1cccc1 (stereo unspecified)	82.3*	/	/	6.0	/
CC12CCC(=O)N1C(C(=O)OCC(=O)Nc1ccc(Cl)c(Cl)c1)CS2 (stereo unspecified)	15.5	-0.4	-0.393	2.8	6.7
O=C(Nc1cccn(Cc2cccc(F)c2)c1=O)NC1CCCCC1	-7.2	-0.3	-1.74	4.0	-19.5
Cc1ccc(C(=O)N(Cc2cccnc2)Cc2cc3cc(C)ccc3n3nnnc23)cc1	-13.3	1.1	0.146	1.7	-15.0
O=C(N/N=C/c1cccc(OCC(=O)N2CCCC2)c1)C(=O)Nc1ccccc1F	-6.1	-2.9	0.0757	3.7	-6.8
CCOC(=O)c1c(CN2CCN(Cc3ccccc3)CC2)n(C)c2cc(Br)c(OC)cc12	94.7*	/	-0.0049	2.0	/
O=C(N/C=N/OCc1ccc(Cl)cc1Cl)NOCc1ncc(C(F)(F)F)cc1Cl	68.8*	-0.9	1.76	2.0	/
O=C(NC1=C(Nc2ccc(Cl)cc2)C(=O)c2ccccc2C1=O)c1ccccc1	79.3*	-0.9	-1.56	1.7	-5.9
CCCN(CCC)C1CC(=O)N(Cc2ccccc2)C1=O (stereo unspecified)	-11.7	-1.7	0.368	4.8	/
NS(=O)(=O)c1ccc(N2N=C(c3ccccc3)CC2c2ccc(F)cc2)cc1 (stereo unspecified)	70.7*	0.4	-0.0169	2.2	/
S=C(Nc1ccccc1Cl)N(Cc1ccccc1)Cc1ccccn1	64.5*	-1.8	-0.354	1.7	-12.8
SMILES	WT yeast gro inh	b-catenin transl	Cl transport mod	MT stabilizer	Pf gamet viab
CC(=O)N1c2ccccc2N(Cc2ccc(C)cc2C)C(=O)C1(C)C	0.9	/	-0.0465	18.9*	/
CCOc1ccc(S(=O)(=O)N(CC)CC)cc1N	-15.7	-0.5	-0.308	5.2	3.9
COc1ccc(-n2nnnc2-c2ccccc2)cc1	-24.4	/	0.763	36.3*	/
COCCN(Cc1cc2cc(C)cc(C)c2nc1Cl)C(=O)Nc1ccccc1	44.2	0.3	/	33.5*	1.9
CCN1/C(=C\c2ccc3cc(C)ccc3[n+]2CC)Sc2cc(C)c(C)cc21	88.3*	0.0	0.107	8.8	8.7
O=C(NCC(c1cccs1)N1CCOCC1)c1ccccc1NS(=O)(=O)c1ccc(Br)cc1 (stereo unspecified)	33.7	-5.5	-0.481	1.4	/
O=C(Nc1nccs1)c1cn(-c2ccccc2)nc1-c1ccncc1	8.9	1.9	0.0265	5.2	69.2*
Cc1ccccc1C(=O)c1cccn1CC(=O)NCCN1CCN(c2cccc(C)c2C)CC1	80.4*	2.1	0.983	1.0	4.7
Cc1nc(-c2ccccc2)cc(N2CCCC2)n1	-1.5	-0.8	0.0167	1.2	2.8
Cc1ccc2cc(C=O)c(Cl)nc2c1	7.9	1.8	-1.07	1.5	-14.9
Nc1ccc(Cl)c(S(=O)(=O)Nc2ccc(Cl)cc2)c1	/	-0.2	0.668	/	5.5
Cc1ccc(C)c2nc3sc(C(=O)N4CCOCC4)c(N)c3cc12	19.2	42.9	-1.11	28.1*	19.7
CCC(C)c1ccc(NC(=O)C2CCCN(c3ncccn3)C2)cc1 (stereo unspecified)	13.4	1.9	-1.51	35.7*	-14.5
O=C(Cn1nnc2c(cnn2-c2ccccc2)c1=O)NCc1cccs1	-6.7	-6.6	/	5.2	5.6
CCOc1cc(N2CCOCC2)c(OCC)cc1NC(=O)CN1C(=O)NC2(CCc3ccccc32)C1=O (stereo unspecified)	-14.7	-1.1	0.194	2.0	/
CC1=NN(c2ccc([N+](=O)[O-])cc2)C(=O)/C1=C\N(C)C	65.4*	-1.1	0.0106	2.5	/
O=C(NC(=S)N1CCN(c2ccc([N+](=O)[O-])cc2)CC1)c1ccco1	13.0	-1.0	0.724	4.7	5.5
CC(C)(C)C1CCC(=NOC(=O)c2ccc(F)cc2)CC1 (stereo unspecified)	98.1*	1.8	0.0855	2.5	2.2
O=C(NC(=S)Nc1ccccc1)c1cc(-c2ccccc2)nc2ccccc12	37.0	0.7	17.9*	4.3	/
CC(C)c1ccc(CNc2ccc([N+](=O)[O-])cn2)cc1	25.6	-1.1	0.9	1.7	8.9
Cc1cc(=O)oc2cc(OC(=O)CCCCCN3C(=O)c4ccccc4C3=O)ccc12	-2.6	4.1	-1.05	7.4	-12.8
CC(C)NC(=O)NC(=O)CSc1nncs1	-13.9	-2.7	0.362	5.5	9.2
Cc1ccc(NC(=S)NCC(C)CSc2ccc(Cl)cc2)cc1 (stereo unspecified)	81.4*	-1.2	0.00412	1.6	-5.9
Cn1c(CCN2CCN(c3ccccc3)CC2)nc2cc(NC(=O)c3ccco3)ccc21	75.7*	-1.1	/	2.0	/
Cc1ccc(C(=O)CC(=O)c2cccc(F)c2)c(O)c1	69.3*	14.3	21.8*	2.6	/
SMILES	WT yeast gro inh	b-catenin transl	Cl transport mod	MT stabilizer	Pf gamet viab
Cc1cc(C)c(N2CCN(S(=O)(=O)N3CCCCCC3)CC2)c(C)c1	60.7*	/	0.498	3.1	1.9
O=C(N=C1SCC(=O)N1c1ccccc1Cl)c1ccco1	9.9	/	1.84	2.4	/
O=C(/C=C/c1ccco1)Nc1cccc(NC(=O)/C=C/c2ccco2)n1	59.5*	/	-1.51	2.9	13.9
C=C(C)COc1ccc(-c2n[nH]c(C)c2-c2ccc(OC)cc2)c(O)c1	33.6	5.5	1.18	29.8*	/
Cc1ccccc1C(=O)NC(=S)Nc1sc2c(c1C#N)CCCC2	42.1	0.5	/	3.2	-6.3
O=C(NC(=S)Nc1ccc(Cl)cn1)C(c1ccccc1)c1ccccc1	72.5*	0.8	/	36.0*	6.9
S=c1[nH]nc(-c2ccco2)n1Cc1ccccc1	14.6	/	-0.704	2.5	/
COc1ccc(-c2csc3ncnc(N4CCN(c5ccccc5)CC4)c23)cc1	/	/	/	/	12.2
O=C(O)c1ccc(N2N=C(c3ccccc3)CC2c2ccccc2)cc1 (stereo unspecified)	/	/	/	/	26.5
